Results published in ChEMBL document CHEMBL3804761, “Synthesis of a stable and orally bioavailable englerin analogue” (Bioorg Med Chem Lett, 2016).

How the values were obtained:
Format in all cases: functional
[1] = system: SK-MEL-28; assay: Growth inhibition of human SK-MEL-28 cells assessed as cell growth at 10 uM incubated for 48 hrs by sulforhodamine B assay relative to control; conditions: SK-MEL-28, 48 h, read-out: Activity
Summary of the method: (§1)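 Run in the standard NCI 60-cell-line screen. Cells were exposed to drug for two days, and the read-out was sulforhodamine B staining. Compound was tested at a single final concentration of 10 µM in every line, and results are reported as growth percent.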

[2] = system: NCI/ADR-RES; assay: Growth inhibition of human NCI/ADR-RES cells assessed as cell growth at 10 uM incubated for 48 hrs by sulforhodamine B assay relative to control; conditions: read-out: Activity; summary of the method: as §1
[3] = system: T47D; assay: Growth inhibition of human T47D cells assessed as cell growth at 10 uM incubated for 48 hrs by sulforhodamine B assay relative to control; conditions: read-out: Activity
Summary of the method: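 NCI 60-cell line standard protocol, one-dose screen: single final concentration 10 µM, 2-day drug exposure, sulforhodamine B (SRB) endpoint; read-out is growth percent relative to untreated control.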

[4] = system: 786-0; assay: Growth inhibition of human 786-0 cells assessed as cell growth at 10 uM incubated for 48 hrs by sulforhodamine B assay relative to control; conditions: 786-0, 48 h, read-out: Activity; summary of the method: as §1
[5] = system: HT-29; assay: Growth inhibition of human HT-29 cells assessed as cell growth at 10 uM incubated for 48 hrs by sulforhodamine B assay relative to control; conditions: HT-29, 48 h, read-out: Activity; summary of the method: as §1
[6] = Growth inhibition of human IGROV1 cells assessed as cell growth at 10 uM incubated for 48 hrs by sulforhodamine B assay relative to control; conditions: IGROV-1, 48 h, read-out: Activity; summary of the method: as §1
[7] = Growth inhibition of human Caki1 cells assessed as cell growth at 10 uM incubated for 48 hrs by sulforhodamine B assay relative to control; conditions: CAKI-1, 48 h, read-out: Activity; summary of the method: as §1
[8] = system: MDA-MB-435; assay: Growth inhibition of human MDA-MB-435 cells assessed as cell growth at 10 uM incubated for 48 hrs by sulforhodamine B assay relative to control; conditions: MDA-MB-435, 48 h, read-out: Activity; summary of the method: as §1
[9] = system: SN12C; assay: Growth inhibition of human SN12C cells assessed as cell growth at 10 uM incubated for 48 hrs by sulforhodamine B assay relative to control; conditions: read-out: Activity; summary of the method: as §1
[10] = Growth inhibition of human HOP92 cells assessed as cell growth at 10 uM incubated for 48 hrs by sulforhodamine B assay relative to control; conditions: HOP-92, 48 h, read-out: Activity
Summary of the method: (§2)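 Single-dose screen in the NCI 60-cell-line panel at one final concentration of 10 µM. Two-day drug exposure with a sulforhodamine B endpoint. Values are growth percent for each cell line.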

[11] = system: Malme-3M; assay: Growth inhibition of human MALME-3M cells assessed as cell growth at 10 uM incubated for 48 hrs by sulforhodamine B assay relative to control; conditions: read-out: Activity; summary of the method: as §1
[12] = Growth inhibition of human SF539 cells assessed as cell growth at 10 uM incubated for 48 hrs by sulforhodamine B assay relative to control; conditions: SF-539, 48 h, read-out: Activity; summary of the method: as §2
[13] = Growth inhibition of human OVCAR8 cells assessed as cell growth at 10 uM incubated for 48 hrs by sulforhodamine B assay relative to control; conditions: OVCAR-8, 48 h, read-out: Activity; summary of the method: as §1
[14] = system: NCI-H460; assay: Growth inhibition of human NCI-H460 cells assessed as cell growth at 10 uM incubated for 48 hrs by sulforhodamine B assay relative to control; conditions: NCI-H460, 48 h, read-out: Activity; summary of the method: as §1
[15] = Growth inhibition of human RPMI8226 cells incubated for 48 hrs by sulforhodamine B assay; conditions: RPMI-8226, 48 h
Summary of the method: (§3)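 NCI 60-cell-line panel, standard protocol. Cells exposed to compound for two days, growth read by sulforhodamine B staining. Tested at five 10-fold dilutions, top concentration 100 µM, to give dose-response curves.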

[16] = system: NCI-H226; assay: Growth inhibition of human NCI-H226 cells incubated for 48 hrs by sulforhodamine B assay; conditions: NCI-H226, 48 h; summary of the method: as §3
[17] = system: HT-29; assay: Growth inhibition of human HT-29 cells incubated for 48 hrs by sulforhodamine B assay; conditions: HT-29, 48 h; summary of the method: as §3
[18] = system: T47D; assay: Growth inhibition of human T47D cells incubated for 48 hrs by sulforhodamine B assay
Summary of the method: (§4)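 Tested in the standard NCI 60-cell-line protocol with two-day drug exposure and a sulforhodamine B endpoint. Compounds were first screened at a single final concentration of 10 µM, reported as growth percent. They were then run as five 10-fold dilutions starting from a high concentration of 100 µM to give dose-response curves.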

[19] = system: A549; assay: Growth inhibition of human A549/ATCC cells incubated for 48 hrs by sulforhodamine B assay; conditions: A549, 48 h; summary of the method: as §3
[20] = Growth inhibition of human HOP62 cells incubated for 48 hrs by sulforhodamine B assay; conditions: HOP-62, 48 h; summary of the method: as §3
[21] = Growth inhibition of human SF268 cells incubated for 48 hrs by sulforhodamine B assay; conditions: SF-268, 48 h; summary of the method: as §3
[22] = Growth inhibition of human LOXIMVI cells incubated for 48 hrs by sulforhodamine B assay; conditions: LOX IMVI; summary of the method: as §3
[23] = system: NCI-H522; assay: Growth inhibition of human NCI-H522 cells incubated for 48 hrs by sulforhodamine B assay; conditions: NCI-H522, 48 h; summary of the method: as §3
[24] = Growth inhibition of human BT549 cells incubated for 48 hrs by sulforhodamine B assay; conditions: BT-549, 48 h; summary of the method: as §3
[25] = system: U-251; assay: Growth inhibition of human U251 cells incubated for 48 hrs by sulforhodamine B assay; conditions: U-251, 48 h; summary of the method: as §4
[26] = system: SR; assay: Growth inhibition of human SR cells incubated for 48 hrs by sulforhodamine B assay; summary of the method: as §4
[27] = Growth inhibition of human OVCAR5 cells incubated for 48 hrs by sulforhodamine B assay; conditions: OVCAR-5, 48 h; summary of the method: as §3
[28] = system: Malme-3M; assay: Growth inhibition of human MALME-3M cells incubated for 48 hrs by sulforhodamine B assay; summary of the method: as §3
[29] = Growth inhibition of human OVCAR8 cells incubated for 48 hrs by sulforhodamine B assay; conditions: OVCAR-8, 48 h; summary of the method: as §3
[30] = read-out: pLC50 (the source's name) (converted)

Compound: CC(C)[C@@]12C[C@@H](NC(=O)CF)[C@@](C)(O1)[C@@H]1CC[C@@H](C)[C@H]1[C@@H]2OC(=O)/C=C/c1ccccc1
- growth at 10 µM [1]: 110%
- growth at 10 µM [2]: 98.5%
- growth at 10 µM [3]: 78.4%
- growth at 10 µM [4]: 97.3%
- growth at 10 µM [5]: 109%
- growth at 10 µM [6]: 103%
- growth at 10 µM [7]: 80.9%
- growth at 10 µM [8]: 106%
- growth at 10 µM [9]: 103%
- growth at 10 µM [10]: 75.8%
- growth at 10 µM [11]: 106%
- growth at 10 µM [12]: 87.9%
- growth at 10 µM [13]: 107%
- growth at 10 µM [14]: 104%

Compound: CC(C)[C@@]12C[C@@H](NC(=O)CO)[C@@](C)(O1)[C@@H]1CC[C@@H](C)[C@H]1[C@@H]2OC(=O)c1ccc2ccccc2c1
- GI50 [15]: 14.5 µM
- CC50 [15, 30]: 85.1 µM
- TGI ([15]; read-out: pTGI (converted)): 35.5 µM
- growth at 10 µM [1]: 93.2%
- GI50 [16]: 13.2 µM
- LC50 [16]: 85.1 µM
- TGI ([16]; read-out: pTGI (converted)): 33.1 µM
- growth at 10 µM [2]: 46.8%
- growth at 10 µM [3]: 67.9%
- growth at 10 µM [4]: 85%
- GI50 [17]: 17.4 µM
- LC50 [17]: 60.3 µM
- TGI ([17]; read-out: pTGI (converted)): 32.4 µM
- GI50 [18]: 14.8 µM
- CC50 [18, 30]: 56.2 µM
- TGI ([18]; read-out: pTGI (converted)): 28.8 µM
- GI50 [19]: 14.8 µM
- LC50 [19]: 63.1 µM
- TGI ([19]; read-out: pTGI (converted)): 30.2 µM
- GI50 [20]: 15.1 µM
- LC50 [20]: 55 µM
- TGI ([20]; read-out: pTGI (converted)): 28.8 µM
- growth at 10 µM [5]: 93.7%
- GI50 [21]: 13.5 µM
- LC50 (lethal concentration, 50% net cell kill) [21]: 57.5 µM
- TGI ([21]; read-out: pTGI (converted)): 28.2 µM
- GI50 [22]: 16.2 µM
- LC50 [22]: 57.5 µM
- TGI ([22]; read-out: pTGI (converted)): 30.2 µM
- GI50 [23]: 15.5 µM
- LC50 [23]: 56.2 µM
- TGI ([23]; read-out: pTGI (converted)): 29.5 µM
- growth at 10 µM [6]: 94.3%
- GI50 [24]: 14.8 µM
- CC50 [24, 30]: 57.5 µM
- TGI ([24]; read-out: pTGI (converted)): 28.8 µM
- growth at 10 µM [7]: 52.6%
- GI50 [25]: 16.2 µM
- LC50 (concentration giving 50% net cell kill) [25]: 56.2 µM
- TGI ([25]; read-out: pTGI (converted)): 30.2 µM
- GI50 [26]: 17.8 µM
- LC50 [26]: 81.3 µM
- TGI ([26]; read-out: pTGI (converted)): 38 µM
- GI50 [27]: 15.5 µM
- LC50 [27]: 55 µM
- TGI ([27]; read-out: pTGI (converted)): 28.8 µM
- growth at 10 µM [8]: 94%
- GI50 [28]: 16.2 µM
- LC50 [28]: 69.2 µM
- TGI ([28]; read-out: pTGI (converted)): 33.1 µM
- growth at 10 µM [9]: 66.7%
- GI50 [29]: 6.46 µM
- LC50 (concentration killing 50% of cells) [29]: 60.3 µM
- TGI ([29]; read-out: pTGI (converted)): 22.4 µM
- growth at 10 µM [11]: 85.3%
- growth at 10 µM [12]: 84.6%
- growth at 10 µM [13]: 51.3%
- growth at 10 µM [14]: 92.6%
